The text below walks through data of ChEMBL document CHEMBL2046370, “Beta-carboline alkaloids derived from the ascidian Synoicum sp” (Bioorg Med Chem, 2012).

One experiment relates to Staphylococcus aureus. Kind of experiment: Antibacterial activity against Staphylococcus aureus ATCC 6538p after 24 hrs. It counts as functional.
The subject of the next experiment is Bacillus subtilis. Description: Antibacterial activity against Bacillus subtilis ATCC 6633 after 24 hrs. To be noted: ATCC 6633, 24 h. The class given is functional.
The test system of a further experiment is Micrococcus luteus. Kind of experiment: Antibacterial activity against Micrococcus luteus IFC 12708 after 24 hrs. The class given is functional. Conditions: IFC 12708, 24 h.
The test system of the next experiment is Salmonella typhimurium. Description: Antibacterial activity against Salmonella typhimurium ATCC 14028 after 24 hrs. It counts as functional, Salmonella enterica subsp. enterica serovar Typhimurium. Conditions: Salmonella enterica, ATCC 14028, 24 h.
A further experiment concerns Proteus vulgaris. Kind of experiment: Antibacterial activity against Proteus vulgaris ATCC 3851 after 24 hrs. The class given is functional. Conditions: ATCC 3851, 24 h.
The next experiment deals with Escherichia coli. Kind of experiment: Antibacterial activity against Escherichia coli ATCC 35270 after 24 hrs. The class given is functional. Conditions: ATCC 35270, 24 h.
For another experiment, the system named is Aspergillus fumigatus. Kind of experiment: Antifungal activity against Aspergillus fumigatus HIC 6094 after 48 to 72 hrs. The class given is functional.
The subject of the next experiment is Trichophyton rubrum. Kind of experiment: Antifungal activity against Trichophyton rubrum IFO 9185 after 48 to 72 hrs. It counts as functional.
Experiment [1] concerns Trichophyton mentagrophytes. Description: Antifungal activity against Trichophyton mentagrophytes IFO 40996 after 48 to 72 hrs. It counts as functional.
The next experiment concerns Candida albicans. Description: Antifungal activity against Candida albicans ATCC 10231 after 48 to 72 hrs. It counts as functional.
A further experiment deals with A549. Description: Cytotoxicity against human A549 cells by MTT assay. The class given is functional. Conditions: read-out: LC50 (the source's name).
The target in a further experiment is T1, Sortase A (Staphylococcus aureus, UniProt Q9S446).
T1 sequence (Q9S446 whole entry): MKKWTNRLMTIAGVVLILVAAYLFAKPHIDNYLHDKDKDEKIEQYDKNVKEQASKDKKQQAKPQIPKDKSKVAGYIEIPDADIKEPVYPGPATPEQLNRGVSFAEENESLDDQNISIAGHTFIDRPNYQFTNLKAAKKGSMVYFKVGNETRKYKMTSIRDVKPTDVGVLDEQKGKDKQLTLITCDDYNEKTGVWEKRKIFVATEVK
Description: Inhibition of Staphylococcus aureus ATCC 6538p recombinant SrtA. The arrangement: species or system ATCC 6538p r.

Another experiment concerns the target Isocitrate lyase (Candida albicans, UniProt Q9P8Q7). Kind of experiment: Inhibition of Candida albicans recombinant ICL assessed as formation of glyoxylate phenylhydrazone by spectrophotometry. In outline:
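Recombinant enzyme assayed spectrophotometrically with isocitrate and phenylhydrazine present. Absorbance at 324 nm was monitored for glyoxylate phenylhydrazone formation, and IC50 was determined.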

Experiment [2] can be described thus: Inhibition of porcine cerebral cortex Na+/K+ ATPase assessed as formation of fluorescent 3-O-methylfluorescein from 3-O-methylfluorescein phosphate by fluorometry. It counts as tissue-based, Sus scrofa.

Molecules are shown by their SMILES. pIC50: −log10 of the molar value. Converted amounts (≈) assume the structure as drawn.

Sequence of Isocitrate lyase (Q9P8Q7 whole entry): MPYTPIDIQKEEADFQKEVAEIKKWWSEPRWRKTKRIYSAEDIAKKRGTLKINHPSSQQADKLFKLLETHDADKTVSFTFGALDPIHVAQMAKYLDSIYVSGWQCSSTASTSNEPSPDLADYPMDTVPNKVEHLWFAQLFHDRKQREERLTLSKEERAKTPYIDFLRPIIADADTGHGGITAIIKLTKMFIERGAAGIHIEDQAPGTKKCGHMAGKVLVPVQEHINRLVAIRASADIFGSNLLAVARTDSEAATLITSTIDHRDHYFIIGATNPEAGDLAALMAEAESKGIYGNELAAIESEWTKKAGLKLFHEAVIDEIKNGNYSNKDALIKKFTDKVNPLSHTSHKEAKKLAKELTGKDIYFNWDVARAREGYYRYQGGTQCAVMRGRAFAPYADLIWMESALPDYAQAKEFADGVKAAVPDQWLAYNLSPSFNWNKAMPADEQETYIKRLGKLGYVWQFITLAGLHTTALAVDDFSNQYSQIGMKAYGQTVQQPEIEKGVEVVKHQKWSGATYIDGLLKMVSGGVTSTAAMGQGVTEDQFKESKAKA

By MIC is commonly meant the least concentration at which growth counts as inhibited. High values mean a need for much substance, low ones inhibition by little substance. In general, pIC50 refers to −log10 of the IC50, conventionally taken in molar units. As for `O=C(c1ccc(O)c(Br)c1)c1nccc2c1[nH]c1ccccc12` [EUDISTOMIN Y3], the MIC amounted to 12.5 µg/mL (≈ 34 µM) in the experiment with Staphylococcus aureus; 12.5 µg/mL (≈ 34 µM) in the experiment on Bacillus subtilis; 12.5 µg/mL (≈ 34 µM) with Micrococcus luteus; 6.25 µg/mL (≈ 17 µM) with Salmonella typhimurium; 6.25 µg/mL (≈ 17 µM) in the experiment on Proteus vulgaris; 100 µg/mL (≈ 272 µM) against Escherichia coli. In addition, the minimal inhibitory concentration (MIC) (in the experiment on Aspergillus fumigatus; in the experiment with Trichophyton rubrum; in experiment [1]; against Candida albicans) was greater than 100 µg/mL each time. The CC50 with A549 amounted to 253 µM. In addition, the values for the pIC50 (on Sortase A; on Isocitrate lyase; in experiment [2]) were less than 3.56, less than 3.56 and 4.65, respectively.
